In the experiment the test system is ERG (ERG oncoprotein, ETS transcription factor) in VCaP cells. Nature of the experiment: Inhibition of ERG in human VCaP cells after 48 hrs by Western blotting analysis. Summed up: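 In VCaP prostate cancer cells, ERG and RIOK2 protein levels were measured by Western blot after treatment. IC50 values were derived from the concentration-response of protein inhibition.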

Each structure is given as a SMILES string. Some results are limits rather than exact numbers.

Usually IC50 stands for the concentration needed to halve the response being measured. The molecule `O=S(=O)(O)c1cccc2c(S(=O)(=O)O)cccc12` returned an IC50 of over 500 nM.
Consider `Oc1ccc2ccccc2c1/N=N/c1nccs1` [DNDI1417016], for which it took 310 nM to reach half-maximal inhibition (IC50). This lies in the sub-micromolar range.

The record behind these values is BindingDB's records for doi:10.1021/acsmedchemlett.1c00308 (Uniformed Services University of The Health Sciences, 2021).
